Screens deposited in PubChem by several laboratories.
APP 5'UTR act: APP 5'UTR luciferase reporter activation; 1% of 190,000 active; SH-SY5Y APP 5'UTR luciferase reporter, luminescence; zero percent = DMSO vehicle wells; activation, % at 2 µM;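 active = activation above a set limit, based on mean plus 3 SD of controls, cut at about 140% in these data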
NF-kB neuron act: NF-kB expression increase, human neuronal cells; 1.6% of 190,000 active; fold change at 12.5 µM; NF-kB reporter expression; stronger effect = higher value; in the data active = fold change above about 3.3
FLuc stim CS: firefly luciferase counter-screen for stimulation assays. P08659. ATPlite luciferase biochemical, luminescence, 10 min; 0 = ATP-free wells, 1 = DMSO control. activation factor at 10 µM. 200,000 tested, under 10 active. AID 1027;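 active = luciferase activation factor, scaled between plate controls, of at least 2 with compound at 10 µM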
Target sequence (P08659 whole entry, looked up): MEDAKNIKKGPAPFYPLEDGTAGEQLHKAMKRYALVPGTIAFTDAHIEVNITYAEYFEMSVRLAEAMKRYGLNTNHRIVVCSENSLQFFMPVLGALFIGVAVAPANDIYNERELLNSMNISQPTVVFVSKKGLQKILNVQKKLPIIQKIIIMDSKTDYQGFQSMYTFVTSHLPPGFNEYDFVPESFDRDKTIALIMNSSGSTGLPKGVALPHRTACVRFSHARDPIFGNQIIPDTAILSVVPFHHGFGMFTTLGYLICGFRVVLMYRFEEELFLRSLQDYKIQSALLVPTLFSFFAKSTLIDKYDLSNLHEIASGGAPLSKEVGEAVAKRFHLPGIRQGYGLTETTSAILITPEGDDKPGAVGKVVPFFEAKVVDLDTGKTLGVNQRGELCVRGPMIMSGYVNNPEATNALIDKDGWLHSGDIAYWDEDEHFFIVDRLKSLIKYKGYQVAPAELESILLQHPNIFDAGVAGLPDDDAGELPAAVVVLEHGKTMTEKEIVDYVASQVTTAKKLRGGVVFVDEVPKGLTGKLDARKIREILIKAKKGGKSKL
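Material: Luciferase/luciferin reagent mix; Doses: test compounds dosed from 2 mM stocks in 100% DMSO; Schedule: 10 min incubation after luciferase reagent addition, room temperature; Measured by: luminescence from luciferase reaction; Read-out: luminescence gain marking luciferase activators.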
PPC-1+TRAIL kill: compounds killing PPC-1 cancer cells with TRAIL present (potentiator screen, no TRAIL-free arm); PPC-1 cells + TRAIL, ATPLite viability luminescence; cell killing (% activity), % at 4 µM or 5 µM; AID 1443; 0.41% of 220,000 active;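 active = cell killing above 50% in the first pass at 4 µM, then a duplicate retest at 5 µM averaging 50% or more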;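 also: plate controls were cells with TRAIL plus DMSO for no effect and medium-only wells lacking cells for full effect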
FLuc inhib CS: inhibits firefly luciferase, flagging false hits in luciferase inhibition screens. P08659. ATPLite firefly luciferase biochemical luminescence, 10 min. inhibition, % at 10 µM. 1.5% of 200,000 active;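 active = inhibition above about 50% when tested at 10 µM, limit read from the data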
C8 TRAIL sens: caspase-8 TRAIL sensitization; NB7+C8 cells + TRAIL, ATPlite viability luminescence; inhibition (viability loss, TRAIL sensitization), % at 10 µM; AID 624354; 1% of 360,000 active;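 active = compounds causing at least 50% loss of cell viability in the single-dose screen, relative to plate controls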
Starred values were filed as active, the others as inactive; x = no result shown. Compounds with a hit are over-represented: about 2.2% of the library has one in this group of screens.

SMILES	APP 5'UTR act	NF-kB neuron act	FLuc stim CS	PPC-1+TRAIL kill	FLuc inhib CS	C8 TRAIL sens
Nc1ncnc2c(C3OC(CO)C(O)C3O)c[nH]c12 (centres undefined)	x	x	x	x	x	88*
COCCNC(=O)C1CCCN(Cc2ccccc2F)CC1 (centres undefined)	x	x	x	x	x	-5
COc1cc(OC)cc(C(=O)OCC(=O)c2cc(C)n(CC3CCCO3)c2C)c1 (centres undefined)	x	x	x	x	x	15
Cc1ccc(C(=O)Nc2ccc(O)cc2C(=O)O)cc1C	11	1.1	0.3	36	69*	31
COc1cc(C(=O)O/N=C(\N)c2ccccn2)cc(OC)c1OC	x	x	x	-1	x	-15
O=C(NCc1ccccc1)C(C1CC1)n1c(CSCCOc2ccccc2)nc2ccccc21 (centres undefined)	x	x	x	x	x	-7
COc1cccc(-c2cnc3c(NC(C)=O)cc(-c4ccc(C(=O)NC5CC5)cc4)cn23)c1	x	x	x	x	x	5
Nc1nccc(-c2cc(-c3ccc(Cl)cc3Cl)no2)n1	x	x	x	36	x	69*
Cc1ccc2nc(-c3ccc(NS(=O)(=O)c4ccccc4)cc3)sc2c1	1	1.3	1	6	1	5
O=C(Nc1ccc2[nH]ccc2c1)c1cccs1	x	x	x	42	x	63*
Clc1ccccc1-c1nc(-c2ccccc2)n[nH]1	109	4*	0.7	9	27	21
CCc1nc(N)nc(N)c1-c1ccc(NCCN)c([N+](=O)[O-])c1	x	x	x	x	x	79*
CCC(C)(C)C1CCC(=NNC(=S)Nc2ccccc2)CC1 (centres undefined)	152*	1.2	1.1	-4	-6	-1
CC1CCc2nc(NC(=O)Cc3cccs3)sc2C1 (centres undefined)	105	4.3*	0.8	-12	17	26
Nc1nc(-c2cccc(F)c2)cs1	18	3.4*	1	x	3	2
COc1ccc(C(=O)C[C@@H]2OC[C@H](Cc3ccccc3)N2S(=O)(=O)c2ccc(C)cc2)cc1OC	x	x	x	x	x	2
C[C@@H]1CN([C@H](C)CO)C(=O)CCCn2nncc2CO[C@H]1CN(C)S(=O)(=O)c1ccccc1F	x	x	x	x	x	7
CC(=O)N1CCC(C(=O)N2c3ccccc3N=C(c3ccc(C(F)(F)F)cc3)C2C(=O)NC2CCCC2)CC1 (centres undefined)	x	x	x	x	x	5
Cc1ccc2c(c1)N=C(c1ccc(Cl)cc1)CO2	72	3.6*	0.5	4	48	-7
O=C(Nc1ccc2c(c1)OCO2)c1ccc(Cl)cc1Cl	x	x	x	x	x	71*
CN1CCN(C(=O)OC2CC3CC2[C@H]2CCCCN2C3=O)CC1 (some centres undefined)	x	x	x	x	x	-5
c1ccc(Nc2scc(-c3ccccc3)[n+]2Cc2ccco2)cc1	113	3.4*	1	19	0	-6
COc1cc(/C=C/c2ccc3cccc(O)c3n2)ccc1O	x	x	x	x	x	15
O=C(N/N=C/c1ccc(O)c(O)c1)N/N=C/c1ccc(O)c(O)c1	x	x	x	x	x	55*
CC(C)(C)C(c1nc2ccccc2[nH]1)n1c(-c2ccsc2)nc2ccccc21 (centres undefined)	x	x	x	x	x	7
SMILES	APP 5'UTR act	NF-kB neuron act	FLuc stim CS	PPC-1+TRAIL kill	FLuc inhib CS	C8 TRAIL sens
Nc1ccc2nc(-c3cccc(-c4nc5ccc(N)cc5[nH]4)c3)[nH]c2c1	x	x	x	x	x	-5
N#CC1=C(Nc2ccc(Br)cc2)CCC1	11	1.1	1	12	0	-8
Cc1ccn2cc(C(=O)Nc3cccc(C(=O)NC4CC4)c3)nc2c1	x	x	x	x	x	54*
O=[N+]([O-])c1ccc2oc(-c3ccccc3)nc2c1	112	4.2*	0.8	-2	18	4
CCOC1=C2[C@H](c3ccc(CC)cc3)N(S(=O)(=O)c3ccc(C)cc3)C[C@H]2C(C#N)(C#N)C(C#N)(C#N)C1	x	x	x	x	x	4
Cc1ccc2ccc(C3C(=O)c4ccccc4C3=O)nc2c1	145*	x	x	x	x	32
CN=CC1=C(O)c2ccccc2C1=O	-5	1.2	1	-4	-4	-12
COc1ccc(-c2c(C(=O)c3ccc(Br)cc3)[nH]c(N)c2C(=O)c2ccccc2)cc1OC	x	x	x	x	x	5
N/C(=N\OC(=O)c1ccc(Cl)cc1)c1ccc(Cl)cc1	x	3.1	0.6	-2	37	88*
COc1ccc(-c2nnc(SCc3csc(N)n3)n2C)cc1	-10	1.2	1.1	8	-5	-18
CCOc1ccc(NC(=O)Nc2ccccc2SC)cc1	104	2	0.5	24	50*	43
CCN(CC)c1ccc(C(=O)O)cc1	12	1	1	1	-4	-7
O=c1[nH]c(=S)[nH]c2c1C(c1ccc(Cl)c(Cl)c1)OC(CCc1ccccc1)C2 (centres undefined)	x	x	x	x	x	59*
O=C1/C(=C/c2cccs2)COc2ccccc21	70	3	0.3	8	71*	14
CCOc1ccc(-c2cncc3nccn23)cc1	x	x	x	x	x	-18
O=C(c1ccncc1)N(Cc1cc2ccccc2[nH]c1=O)C1CCCCC1	-12	0.94	1	12	-4	76*
CN(C)c1ccc(N=Nc2ccccc2C(=O)OCC(=O)NCC2CCCCC2)cc1	22	1.2	0.5	18	48	22
O=C(CCl)N1N=C(c2cccs2)CC1c1ccco1 (centres undefined)	-11	0.12	1	8	-5	91*
C=CCONC(=O)c1cc(OCC(F)(F)F)ccc1OCC(F)(F)F	5	1.1	1.1	15	-8	13
O=C(COc1ccc2ccccc2c1Br)Nc1ncn[nH]1	19	1.2	0.8	-10	21	62*
Cc1nn(C)cc1/C=C/C(=O)c1ccc(O)cc1	54	2.4	0.4	14	57*	34
COc1cc(/C=N/NC(=Nc2ccc(C)cc2)c2nc3ccccc3s2)ccc1O	121	0.45	0.7	-2	29	52*
C[C@@H]1CCCCO[C@@H](CN(C)Cc2ccncc2)[C@@H](C)CN([C@H](C)CO)C(=O)c2cc(NC(=O)c3ccccc3)ccc2O1	x	x	x	x	x	14
CC1=C(/C=C/C(C)=C/C=C/C(C)=C\C(=O)O)C(C)(C)CCC1	x	x	x	x	x	9
O=C1CCCN1CCCNc1nc(NCc2cccs2)nc2ccsc12	x	x	x	x	x	-4
COc1ccc2c(c1)C(=O)[C@@H](O)[C@H](c1ccc(OC)c(Br)c1)O2	28	1.4	1.1	0	-8	20
CSc1cccc(NC(=O)c2cnn3ccccc23)c1	x	x	x	4	x	4
COc1ccc(NC(=O)C2Cc3c(-c4cccc(NC(C)=O)c4)ccnc3O2)cn1 (centres undefined)	x	x	x	x	x	7
